According to publication PMC5519669 (Forensic Toxicology, 2017):
“Also recorded” adds a separate entry of the source.

Experiments:
male rats = experiment: Rectal body temperature; format: in vivo, rat; details: 3 mg/kg i.p.; for Hypothermic effect compared to vehicle injection: 3 mg/kg; for Mean rectal body temperature versus vehicle: at 15 and 30 min and 1, 2, and 4 h post-injection
Method in brief: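 Male Long–Evans rats (49 days old, jugular-catheterised, n = 4/group) were housed singly in metabolic cages and given test compound i.p. at 3 mg/mL in 7.8% polysorbate 80/92.2% saline at 1 mL/kg, with a vehicle group. Rectal temperature was taken by digital thermometer 15 min pre-dose and 15, 30 min, 1, 2, 4, 8, 24 h post-dose. Analysis used mixed two-factor ANOVA, then Dunnett's tests versus vehicle per time point.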

[1] = Rat plasma kinetics after intraperitoneal injection; format: in vivo; details: for AUC(0-inf) / AUC(0-t) / Cmax / half-life: 3 mg/kg; for half-life: non-compartmental analysis; for Untransformed parent compound in plasma: 24 h post-dosing
[2] = Clearance in rat liver microsome incubation; format: in vitro ADME; details: for half-life at 1 µM / microsomal CLint at 1 µM: male, Sprague-Dawley, rat, pooled rat liver microsomes, pH 7.4; for Parent compound after incubation: rat liver microsome incubations, after 3 h incubations; for ER (extraction ratio) / CLH (estimated hepatic clearance) / CLint (estimated intrinsic clearance): rat liver microsomes; for CLH (estimated hepatic clearance): from CLint and liver blood flow; for CLint (estimated intrinsic clearance): scaled to whole-liver dimensions
[3] = Clearance in human liver microsome incubation; format: in vitro ADME; details: for Parent compound after incubation: human liver microsome incubations, after 3 h incubations; for ER (extraction ratio) / CLH (estimated hepatic clearance) / CLint (estimated intrinsic clearance): human liver microsomes; for CLH (estimated hepatic clearance): from CLint and liver blood flow; for CLint (estimated intrinsic clearance): scaled to whole-liver dimensions
[4] = male, Long-Evans, rat, plasma, ip
[5] = male, Long-Evans, rat, plasma, ip, Half-life, rat plasma, 3 mg/kg i.p.
[6] = male, human, pooled human liver microsomes, pH 7.4

Row | SMILES | Hypothermic effect compared to vehicle injection (male rats) | Mean rectal body temperature versus vehicle (male rats) | AUC(0-inf) [1, 4] | AUC(0-t) [1, 4] | Cmax [1, 4] | half-life [1, 5] | Untransformed parent compound in plasma ([1]; rat plasma, 3 mg/kg i.p.) | half-life at 1 µM [2] | microsomal CLint at 1 µM [2] | Parent compound after incubation [2] | ER (extraction ratio) [2] | CLH (estimated hepatic clearance) [2] | CLint (estimated intrinsic clearance) [2] | Parent compound after incubation [3] | ER (extraction ratio) [3] | CLH (estimated hepatic clearance) [3] | CLint (estimated intrinsic clearance) [3] | half-life at 1 µM [3, 6] | also measured
1 | CC(C)(NC(=O)c1cn(CCCCCF)c2ccccc12)c1ccccc1 [5F-CUMYL-PICA, 1-(5-fluoropentyl)-N-(2-phenylpropan-2-yl)-1H-indole-3-carboxamide] | produced hypothermic effects; also recorded: moderate hypothermic effects | significant hypothermic effects | 843 ng·h/mL | 582 ng·h/mL | 65.2 ng/mL | 720 min | detectible | 1.19 min | 580 µL/min/mg | still detectible | 0.95 | 52.44 mL/min/kg body wt. | 1048.24 mL/min/kg body wt. | still detectible | 0.96 | 19.15 mL/min/kg body wt. | 453.05 mL/min/kg body wt. | 1.77 min | microsomal CLint at 1 µM [3, 6]: 390 µL/min/mg
2 | CCCCCn1cc(C(=O)NC(C)(C)c2ccccc2)c2ccccc21 [CUMYL-PICA, 1-pentyl-N-(2-phenylpropan-2-yl)-1H-indole-3-carboxamide] | produced hypothermic effects; also recorded: moderate hypothermic effects | significantly reduced | 1210 ng·h/mL | 1090 ng·h/mL | 130 ng/mL | 420 min | detectible | 2.24 min | 310 µL/min/mg | still detectible | 0.91 | 50.22 mL/min/kg body wt. | 556.88 mL/min/kg body wt. | still detectible | 0.87 | 17.43 mL/min/kg body wt. | 135.46 mL/min/kg body wt. | 5.92 min | CL/F (observed apparent clearance) ([1]; rat plasma, 3 mg/kg i.p.): 43.31 mL/min/kg body wt.; half-life ([1]; rat plasma, 3 mg/kg i.p.): 436 min
